Results taken from ChEMBL document CHEMBL1132158, “4-[[2-(1-Methyl-2-pyrrolidinyl)ethyl]thio]phenol hydrochloride (SIB-1553A): a novel cognitive enhancer with selectivity for neuronal nicotinic acetylcholine receptors” (J Med Chem, 1999).

How the values were obtained:
Format in all cases: functional
[1] = tested on: Rattus norvegicus; assay: Acetylcholine release data in […] rats when compound was administered subcutaneously at dose of 40 mg/kg; conditions: route subcutaneous
Outline: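 In vivo acetylcholine release from hippocampus of freely moving Sprague–Dawley rats after subcutaneous dosing. […] Mean ± SEM of 2–6 independent experiments, compared against saline control by two-way repeated measures ANOVA with Student–Newman–Keuls post-hoc test.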

[2] = species on record: Rattus norvegicus; assay: In vitro efficacy to stimulate [3H]NE in rat hippocampus
Outline: (§1)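 Release of [3H]DA (striatum) or [3H]NE (hippocampus, prefrontal cortex) from rat brain slice preparations stimulated by test compound at 300 μM. […] Mean ± SD of 3–6 experiments.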

[3] = species on record: Rattus norvegicus; assay: In vitro efficacy to stimulate [3H]NE in rat prefrontal cortex membrane slice; outline: as §1
[4] = species on record: Rattus norvegicus; assay: In vitro efficacy to stimulate the release of [3H]dopamine from rat striatal slices; outline: as §1
[5] = tested on: Rattus norvegicus; assay: Acetylcholine release data in […] rats when compound was administered subcutaneously at dose of 40(mg/Kg)
[6] = species on record: Rattus norvegicus; assay: In vitro efficacy to stimulate [3H]-dopamine from brain slice preparations
Outline: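 Striatal brain slices stimulated with test compound at 300 μM; [3H]dopamine release measured. […] Mean ± SD of 3–6 experiments.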

Row | SMILES | Activity [1] | Efficacy [2] | Efficacy [3] | Efficacy [4] | Activity [5] | Efficacy [6]
1 | CN1CCC[C@@H]1CCSc1ccc(O)cc1 | 10 | 0.2 | 0.3 | 4.1 | – | –
2 | CN1CCCC1CCSc1ccccc1 (configuration not stated) | – | – | – | – | 0.6 | 1.5
3 | CN1CCC[C@H]1c1cccnc1 [NICOTINE] | – | 1 | 1 | 1 | – | –
4 | CN1CCCC1CCSc1ccc(O)cc1 (configuration not stated) | 12 | 0.2 | 0.6 | 6.5 | – | –
5 | CN1CCC[C@H]1CCSc1ccc(O)cc1 | 13 | 0.3 | 0.35 | 4.3 | – | –
